# Screening data as filed in PubChem BioAssay.
# DNA FID counter – displaces DNA intercalator in HCV helicase counter-screen. DNA fluorescent intercalator displacement, fluorescence. inhibition, % at 7.9 µM. 0.17% of 290,000 active. AID 1845; in the data active = inhibition above about 37%;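 also: 0% = vehicle and 100% = reference compound; higher means more ethidium bromide displaced from hairpin DNA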
# Kir21 block – blocks the mouse Kir2.1 inward-rectifier potassium channel; P35561; HEK293-Kir2.1, FluxOR thallium flux fluorescence; stronger effect = lower value; B-score at 10 µM; 0.85% of 310,000 active; AID 1672;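 active = fluorescence ratio B-score at or below minus 3 SD of library scores, with starting-brightness B-score within 2 SD, cut at about -4.2 in these data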;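 also: channel flux triggered by added potassium and thallium sulfate stimulus; B-score of peak minus minimum fluorescence over baseline after thallium stimulus; more negative B-score means stronger Kir2.1 block with less thallium influx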
# SR-BI uptake up – enhances SR-BI lipid uptake from DiI-HDL | AID 504775 | activation, % at 12.5 µM | CHO ldlA[mSR-BI] cells, DiI-HDL uptake fluorescence, 3 h; 100 = double the neutral-control signal | 0.096% of 320,000 active;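 active = mean replicate activation of at least 60% and every replicate at or above 60%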;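 also: 0% = median plate neutral-control signal and 100% = twice that signal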
#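 Assay system: LDL receptor-deficient CHO ldlA cells overexpressing murine SR-BI / Medium: BSA-supplemented, HEPES-buffered Ham's F12, pH 7.4 / Probe or stimulus: DiI-labelled HDL at 10 µg/mL final / Timing: compound with DiI-HDL co-incubation, 3 h at 37 °C / Technique: bottom-read cell fluorescence after medium removal, ex 550/em 595 nm / Measure: HDL uptake via cellular fluorescence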
# ANO1 block – blocks the mouse calcium-activated chloride channel TMEM16A; Q8BHY3; HEK293 TMEM16A/YFP iodide influx fluorescence, ionomycin; normalized B-score (activity score, 25-100; higher = stronger inhibition) at 10 µM; 1.2% of 310,000 active;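 active = ratio plate-corrected score three or more library SD toward inhibition, starting fluorescence score within five deviations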;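 also: score derived from kinetic fluorescence span divided by baseline fluorescence per well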
# SR-BI HDL uptake – blocks mouse SR-BI lipid uptake from DiI-HDL; Q61009; AID 488896; inhibition, % at 12.5 µM; ldlA[mSR-BI] CHO cells, DiI-HDL uptake fluorescence, 3 h; 0.96% of 320,000 active;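 active = mean replicate inhibition of at least 70% and a set share of replicates each scoring 70 or more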;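 also: 0% = median of neutral control wells and 100% = median of positive control wells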
# TMEM16A act – mouse TMEM16A channel activation, primary screen. Q8BHY3. HEK293 TMEM16A/YFP-H148Q/I152L, iodide quench fluorescence; stronger effect = lower value. B-score at 10 µM. 0.3% of 340,000 active;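 active = fluorescence-ratio B-score plate-corrected deviation score at least 3 library SD below zero, with starting fluorescence score within 5 deviations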;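 also: channel opened by trigger with iodide after compound preincubation; score built on the fluorescence ratio of max minus min over baseline; more negative score means more quench and so TMEM16A activation or potentiation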
# * = called active by the depositor; i = inactive; / = no result given. Shown are actives, neighbours in structure and some others; about 3% of the full set was active somewhere.
SMILES,DNA FID counter,Kir21 block,SR-BI uptake up,ANO1 block,SR-BI HDL uptake,TMEM16A act
CCOc1ccc(OCCn2nnc3ccccc3c2=O)cc1,-12,2.2,152*,i,-152,i
O=C(CSc1nnc(-c2ccccc2)c2ccccc12)NCC1CCCO1 (configuration not stated),-24,-0.12,-1,i,1,-6.8*
CC(=O)N1CCCc2cc(S(=O)(=O)N3CCCC(C(=O)N4CCN(c5cc(C)ccc5C)CC4)C3)ccc21 (configuration not stated),-58,-1.6,-29,25*,29,-4.9*
Cc1[nH]n(-c2nc(-c3ccc(Cl)cc3)cs2)c(=O)c1N=Nc1ccc(O)cc1,-9,0.08,-111,i,110*,i
CCN1CCN(C(=O)c2cc(S(=O)(=O)N3CCCCC3)ccc2Cl)CC1,-10,1.8,-12,i,12,i
CCOC(=O)C1(Cc2ccccc2)CCN(Cc2cn[nH]c2-c2ccccc2)CC1,25,-4.8*,16,i,-16,i
C/C(=N\N=C(N)N)c1ccc(Cl)c(Cl)c1,17,-5.3*,/,i,/,i
COC(=O)c1cc(-c2cccc(OC)c2)c2c(=O)[nH]c(=O)n(C)c2n1,-23,1.5,/,i,/,i
O=C(CCSc1nc(-c2ccc3c(c2)OCO3)cc(C(F)(F)F)n1)NCc1ccco1,-2,0.22,-83,i,82*,i
NC(=O)C1CCCN1Cc1ccc2c(c1)OCO2 (configuration not stated),/,/,15,/,-15,i
O=C(Cc1cn(Cc2cccc(Cl)c2)c2ccccc12)N1CCCC1,-28,-5.2*,-23,i,23,i
CCN(CC)CCC(=O)Nc1cccc2c1C(=O)c1ccccc1C2=O,69*,-0.65,-19,i,19,i
C#CCOCCOCCOCCNc1nc(N2CCN(C(=O)CCCCCCCCCCNC(=O)[C@H](CCCCN)n3cc(C)nn3)CC2)nc(N2CCN(C(=O)CCCCCCCCCCNC(=O)[C@@H]([C@H](C)O)n3cc(C)nn3)CC2)n1,/,/,6,i,-6,i
Cc1ccccc1CSc1nccn1-c1ccccc1,-12,-4.4*,22,i,-22,i
CNC(CC(=O)c1ccc([N+](=O)[O-])cc1)C(Cl)(Cl)Cl (configuration not stated),-1,/,-27,25*,27,i
O=[N+]([O-])c1cc(Br)c(Nc2ccccc2)c([N+](=O)[O-])c1,5,0.24,-1,i,1,i
COc1ccccc1NC(=O)/C=C/c1cc([N+](=O)[O-])ccc1OC(F)F,-4,2.5,/,i,/,i
O=[N+]([O-])c1ccc(Oc2ccc(S(=O)(=O)Nc3ccccc3)cc2)cc1,-4,0.49,-8,25*,8,i
CCCn1c(NCc2ccco2)nc2ccccc21,9,-0.09,4,i,-4,i
CCCCn1c(CCC)nc([N+](=O)[O-])c1Sc1ccc(Cl)cn1,-22,-4.8*,-13,i,13,i
CCOc1ccc(CCNC(=O)C2CCN(c3nn4c(=O)cc(C)nc4s3)CC2)cc1OCC,-33,-0.2,-72,i,72*,i
COCCN(CC(=O)Nc1cccc(C)c1C)C(=O)Cc1sc(C)nc1-c1ccc(F)cc1,/,/,15,/,-15,i
CCOc1ccc(NC(=O)c2ccc(CN3CCc4ccccc4C3)cc2)cc1,-1,1.1,-30,i,30,i
O=[N+]([O-])c1ccc(NC(=S)NCc2ccncc2)cc1,4,0.06,5,i,-5,i
C/C(CCC12CC3CC(CC(C3)C1)C2)=N\NC(N)=S,0,-0.83,-63,i,63,i
SMILES,DNA FID counter,Kir21 block,SR-BI uptake up,ANO1 block,SR-BI HDL uptake,TMEM16A act
COc1ccc(S(=O)(=O)C(C#N)c2nc3ccccc3nc2N2CCCCC2)cc1 (configuration not stated),-2,-0.03,2,100*,-2,i
CC1CCN(CCOCCOc2ccc(Br)cc2Cl)CC1,34,-7.6*,-7,i,7,i
CCCCN(CC)CCCNC(=O)c1cn(CC)c2ccc(S(=O)(=O)N3CCc4ccccc4C3)cc2c1=O,41*,-0.39,-14,i,14,i
CC(C)(C)c1ccc(NC(=O)c2ccc(=O)[nH]n2)cc1,-12,-0.49,11,i,-11,/
COc1cccc(C2c3cc4c(cc3OC(NNC(N)=O)C2C)OCO4)c1O (configuration not stated),/,/,-27,/,27,i
C[C@H](CO)N1C[C@H](C)[C@@H](CN(C)C(=O)Nc2ccccc2)Oc2ccc(NC(=O)Cn3cnnn3)cc2C1=O,/,/,3,/,-3,i
CCN1C[C@@H]2[C@@H]3C(=O)N(Cc4ccccc4)C(=O)[C@@H]3[C@](C)(C(=O)OC)N2C1=NC,/,/,-17,/,17,i
COc1ccccc1-n1nnnc1SCC(=O)NCC1(N2CCOCC2)CCCCC1,/,/,4,/,-4,i
CN(C)c1ncc(S(=O)(=O)c2ccccc2)c(-c2ccc(Cl)cc2Cl)n1,-24,-0.3,-11,i,11,i
COc1ccc(Nc2nc(CC(C)=O)ns2)cc1,-9,0.47,-3,i,3,-16*
COc1ccc(CN(C)C(=O)c2ccc(NS(=O)(=O)c3ccc(C)c([N+](=O)[O-])c3)cc2)c(OC)c1OC,/,-1.1,13,i,-13,i
O=S(=O)(c1ccc(=S)[nH]c1)N1CCN(Cc2ccccc2)CC1,/,/,16,/,-16,i
CC(C)(C)OC(=O)NNC(=O)c1cccs1,-2,0.2,22,i,-22,i
Cn1cnc([N+](=O)[O-])c1S(=O)(=O)c1ccc(Cl)cc1,0,-6.8*,15,/,-15,i
COc1cccc(-c2nn(C)c3sc(C(=O)Nc4ccc5c(c4)OCCO5)cc23)c1,7,0.63,-86,i,86*,i
CCN(CC)C(=S)SSC(=S)N(CC)CC,2,-4.5*,16,i,2,i
O=C(N/N=C/c1cc([N+](=O)[O-])ccc1N1CCCCCC1)c1ccccn1,3,-1.3,-80,i,80*,i
